≈ marks a conversion by molar mass, not a printed value. A value given as a limit tells only on which side of the number the result lay.

12 compounds from ChEMBL document CHEMBL1122581, “Antiviral activity of C-5 substituted tubercidin analogues” (1984) can be followed below.

Holding throughout (format): functional
For one assay, the system named is Human respirovirus 3. In words: Concentration required to reduce parainfluenza virus type 3 induced cytopathogenicity by 50% in vero cell cultures.
The test system of assay [1] is Coxsackievirus B4. In words: Concentration required to reduce coxsackie virus B4 induced cytopathogenicity by 50% in vero cell cultures. Conditions: Enterovirus B.
A further assay relates to Sindbis virus. Kind of assay: Concentration required to reduce sindbis virus induced cytopathogenicity by 50% in vero cell cultures.
The test system of another assay is Vero. In words: Concentration required to cause a microscopically detectable alteration in cell morphology in vero cell cultures. The settings on record: Chlorocebus sabaeus, read-out: Min cytotoxic concentration. In short, it runs like this:
(§1)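 Uninfected cell monolayers were run in parallel with the antiviral assays and exposed to compound for the same period as the infected cultures. The end point was the lowest concentration giving a microscopically detectable disruption of normal cell morphology.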

Another assay relates to Poliovirus 1. In words: Concentration required to reduce polio virus type 1 induced cytopathogenicity by 50% in HeLa cell cultures. The settings on record: Enterovirus C.
A further assay is filed under the species Oryctolagus cuniculus. Kind of assay: Concentration required to cause a microscopically detectable alteration in cell morphology in primary rabbit kidney cell cultures. Conditions: read-out: Min cytotoxic concentration. In short, it runs like this: as §1
In assay [2] the test system is Vesicular stomatitis virus. Kind of assay: Concentration required to reduce vesicular stomatitis virus induced cytopathogenicity by 50% in primary rabbit kidney cell cultures.
The test system of another assay is Human alphaherpesvirus 2. Kind of assay: Concentration required to reduce HSV-2 (G) induced cytopathogenicity by 50% in primary rabbit kidney cell cultures.
Another assay deals with HeLa. Kind of assay: Concentration required to cause a microscopically detectable alteration in cell morphology in HeLa cell cultures. The settings on record: Homo sapiens, read-out: Min cytotoxic concentration. In short, it runs like this: as §1
The test system of assay [3] is Coxsackievirus B4. Kind of assay: Concentration required to reduce coxsackie virus 4 induced cytopathogenicity by 50% in HeLa cell cultures. The settings on record: Enterovirus B.
A further assay deals with Human alphaherpesvirus 1. Kind of assay: Concentration required to reduce HSV-1 (KOS) induced cytopathogenicity by 50% in primary rabbit kidney cell cultures.
The subject of assay [4] is Vesicular stomatitis virus. Kind of assay: Concentration required to reduce vesicular stomatitis virus induced cytopathogenicity by 50% in HeLa cell cultures.
The subject of assay [5] is Mammalian orthoreovirus 1. Kind of assay: Concentration required to reduce reovirus type 1 induced cytopathogenicity by 50% in vero cell cultures.
For the next assay, the system named is L1210. In words: Dose required to inhibit proliferation of L-1210 Cells by 50%. The settings on record: Mus musculus, read-out: ID50 (the source's name). An outline of the steps:
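Inhibition of proliferation of murine leukemia L-1210 cells in exponential growth phase. ID50 is the dose inhibiting cell proliferation by 50%, given plus or minus standard deviation.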

Consider `Nc1nccc2c1ncn2[C@@H]1C[C@H](CO)[C@H](O)C1O` (some centres not stated), for which the MIC in the assay with Human respirovirus 3 was 2 µg/mL (≈ 7.57 µM); with Coxsackievirus B4 [1] it was 2 µg/mL (≈ 7.57 µM); in the assay with Sindbis virus, 20 µg/mL (≈ 75.7 µM); against Poliovirus 1, over 400 µg/mL; in assay [2], 0.07 µg/mL (≈ 0.265 µM); in the assay with Human alphaherpesvirus 2, 300 µg/mL (≈ 1140 µM). The MIC against Coxsackievirus B4 [3] is over 400 µg/mL; in the assay with Human alphaherpesvirus 1, over 400 µg/mL; in assay [4], 0.7 µg/mL (≈ 2.65 µM); in assay [5], 2 µg/mL (≈ 7.57 µM). The MCC was over 100 µg/mL in the assay on Vero, over 200 µg/mL in the assay listed under Oryctolagus cuniculus and over 400 µg/mL in the assay on HeLa.
Consider `Nc1ncnc2c1c(/C=C/Br)cn2C1O[C@H](CO)[C@@H](O)[C@H]1O` (some centres not stated), for which the MIC is 1 µg/mL (≈ 2.69 µM) in the assay with Human respirovirus 3; over 1 µg/mL in the assay with Coxsackievirus B4 [1]; over 1 µg/mL against Sindbis virus; over 1 µg/mL against Poliovirus 1; over 1 µg/mL in [2]; over 1 µg/mL in the assay with Human alphaherpesvirus 2. The MIC with Coxsackievirus B4 [3] is over 1 µg/mL; against Human alphaherpesvirus 1 it was over 1 µg/mL; in assay [4], over 1 µg/mL; in assay [5], 1 µg/mL (≈ 2.69 µM). Besides, the MCC is 4 µg/mL with Vero, over 4 µg/mL in the assay listed under Oryctolagus cuniculus and 4 µg/mL in the assay with HeLa. In addition, the IC50 with L1210 is 7.84 µg/mL (≈ 21.1 µM).
For the compound `Nc1ncnc2c1c(Cl)cn2[C@@H]1O[C@H](CO)[C@@H](O)[C@H]1O`, the MIC was over 1 µg/mL against Human respirovirus 3; over 1 µg/mL in the assay with Coxsackievirus B4 [1]; over 1 µg/mL in the assay with Sindbis virus; 1 µg/mL (≈ 3.33 µM) against Poliovirus 1; over 1 µg/mL in assay [2]; over 1 µg/mL in the assay on Human alphaherpesvirus 2. The MIC in the assay with Coxsackievirus B4 [3] is over 0.4 µg/mL; against Human alphaherpesvirus 1 it was over 1 µg/mL; in assay [4] it was over 1 µg/mL; in assay [5], 0.7 µg/mL (≈ 2.33 µM). In addition, the MCC with Vero, in the assay filed under Oryctolagus cuniculus and in the assay on HeLa was 4 µg/mL in each case. Further, in the assay with L1210, the IC50 amounted to 0.014 µg/mL (≈ 0.0466 µM).
On to `Nc1ncnc2c1c(Cl)c(Cl)n2C1O[C@H](CO)[C@@H](O)[C@H]1O` (some centres not stated), for which the MIC was over 10 µg/mL with Human respirovirus 3; over 10 µg/mL in the assay on Coxsackievirus B4 [1]; over 10 µg/mL against Sindbis virus; over 10 µg/mL against Poliovirus 1; over 40 µg/mL in [2]; over 40 µg/mL in the assay on Human alphaherpesvirus 2. For the same compound, the MIC is over 10 µg/mL against Coxsackievirus B4 [3], over 40 µg/mL against Human alphaherpesvirus 1, over 10 µg/mL in [4] and over 10 µg/mL in assay [5]. The MCC with Vero, in the assay listed under Oryctolagus cuniculus and in the assay with HeLa was 40 µg/mL in each case. Also, the IC50 with L1210 was determined as 10.1 µg/mL (≈ 30.1 µM).
`Nc1ncnc2c1c(Br)cn2[C@@H]1O[C@H](CO)[C@@H](O)[C@H]1O`: the MIC in the assay on Human respirovirus 3 was over 0.4 µg/mL; in the assay on Coxsackievirus B4 [1] it was over 0.4 µg/mL; in the assay with Sindbis virus, over 0.4 µg/mL; with Poliovirus 1, over 0.4 µg/mL; in assay [2] it was over 1 µg/mL; against Human alphaherpesvirus 2, over 1 µg/mL. For the same compound, the MIC against Coxsackievirus B4 [3] is over 0.4 µg/mL; in the assay on Human alphaherpesvirus 1, over 1 µg/mL; in assay [4] it was over 0.4 µg/mL; in [5], over 0.4 µg/mL. For the same compound, the MCC in the assay on Vero was 0.4 µg/mL; in the assay filed under Oryctolagus cuniculus, 1 µg/mL; with HeLa, 1 µg/mL. The IC50 with L1210 was found to be 0.587 µg/mL (≈ 1.7 µM).
`N#Cc1cn([C@@H]2O[C@H](CO)[C@@H](O)[C@H]2O)c2ncnc(N)c12` [TOYOCAMYCIN]: the MIC was over 0.01 µg/mL against Human respirovirus 3; over 0.01 µg/mL in the assay on Coxsackievirus B4 [1]; over 0.01 µg/mL against Sindbis virus; over 0.01 µg/mL in the assay on Poliovirus 1; over 1 µg/mL in assay [2]; 0.07 µg/mL (≈ 0.24 µM) against Human alphaherpesvirus 2. Moreover, the MIC with Coxsackievirus B4 [3] is over 0.01 µg/mL; in the assay on Human alphaherpesvirus 1, over 0.04 µg/mL; in assay [4], 0.07 µg/mL (≈ 0.24 µM); in assay [5], over 0.01 µg/mL. Also, the MCC with Vero is 0.04 µg/mL; in the assay filed under Oryctolagus cuniculus, over 0.04 µg/mL; in the assay on HeLa, over 0.4 µg/mL. In the assay with L1210, the IC50 is 0.006 µg/mL (≈ 0.0206 µM).
On to `CC(O)c1cn(C2O[C@H](CO)[C@@H](O)[C@H]2O)c2ncnc(N)c12` (some centres not stated), for which the MIC against Human respirovirus 3 came out at 0.7 µg/mL (≈ 2.26 µM); against Coxsackievirus B4 [1] it was 2 µg/mL (≈ 6.45 µM); with Sindbis virus, 7 µg/mL (≈ 22.6 µM); with Poliovirus 1 it was 0.2 µg/mL (≈ 0.645 µM); in assay [2] it was 0.4 µg/mL (≈ 1.29 µM); with Human alphaherpesvirus 2, 7 µg/mL (≈ 22.6 µM). The MIC against Coxsackievirus B4 [3] was 0.7 µg/mL (≈ 2.26 µM); in the assay on Human alphaherpesvirus 1 it was 2 µg/mL (≈ 6.45 µM); in assay [4] it was 0.2 µg/mL (≈ 0.645 µM); in assay [5], 0.4 µg/mL (≈ 1.29 µM). The figures for the MCC with Vero, in the assay filed under Oryctolagus cuniculus and in the assay on HeLa were 40 µg/mL, 10 µg/mL and 40 µg/mL, respectively. The IC50 in the assay with L1210 is 0.111 µg/mL (≈ 0.358 µM).
In the case of `Nc1ncnc2c1cc(Br)n2C1O[C@H](CO)[C@@H](O)[C@H]1O` (some centres not stated), the MIC in the assay with Human respirovirus 3 was 70 µg/mL (≈ 203 µM); against Coxsackievirus B4 [1] it was 70 µg/mL (≈ 203 µM); in the assay on Sindbis virus, over 200 µg/mL; against Poliovirus 1 it was 150 µg/mL (≈ 435 µM); in [2], 300 µg/mL (≈ 869 µM); against Human alphaherpesvirus 2 it was over 400 µg/mL. Moreover, the MIC against Coxsackievirus B4 [3] is over 200 µg/mL; against Human alphaherpesvirus 1, over 400 µg/mL; in assay [4], 400 µg/mL (≈ 1160 µM); in assay [5], 70 µg/mL (≈ 203 µM). Also, the MCC in the assay with Vero was 400 µg/mL; in the assay filed under Oryctolagus cuniculus, over 400 µg/mL; in the assay on HeLa it was 400 µg/mL. The IC50 with L1210 is 36.5 µg/mL (≈ 106 µM).
Take `CCCCc1cn(C2O[C@H](CO)[C@@H](O)[C@H]2O)c2ncnc(N)c12` (some centres not stated): the MIC against Human respirovirus 3 was 20 µg/mL (≈ 62 µM); in the assay with Coxsackievirus B4 [1], over 40 µg/mL; with Sindbis virus, over 40 µg/mL; in the assay with Poliovirus 1, over 40 µg/mL; in assay [2], over 40 µg/mL; with Human alphaherpesvirus 2, over 40 µg/mL. For the same compound, the MIC (against Coxsackievirus B4 [3]; with Human alphaherpesvirus 1; in assay [4]; in assay [5]) was over 40 µg/mL in each case. Besides, the MCC was over 100 µg/mL in the assay on Vero, 40 µg/mL in the assay listed under Oryctolagus cuniculus and over 40 µg/mL with HeLa. Further, the IC50 in the assay on L1210 came out at 81.6 µg/mL (≈ 253 µM).
As to `COC(C)c1cn(C2O[C@H](CO)[C@@H](O)[C@H]2O)c2ncnc(N)c12` (some centres not stated), the MIC against Human respirovirus 3 was 2 µg/mL (≈ 6.17 µM); against Coxsackievirus B4 [1] it was 2 µg/mL (≈ 6.17 µM); in the assay on Sindbis virus, over 40 µg/mL; with Poliovirus 1, 0.7 µg/mL (≈ 2.16 µM); in assay [2], over 40 µg/mL; with Human alphaherpesvirus 2, over 40 µg/mL. The MIC is 0.7 µg/mL (≈ 2.16 µM) against Coxsackievirus B4 [3], 20 µg/mL (≈ 61.7 µM) in the assay on Human alphaherpesvirus 1, over 10 µg/mL in [4] and over 1 µg/mL in assay [5]. In addition, the MCC was determined as 100 µg/mL in the assay with Vero, 100 µg/mL in the assay filed under Oryctolagus cuniculus and 10 µg/mL in the assay on HeLa. Besides, in the assay on L1210, the IC50 turned out to be 0.404 µg/mL (≈ 1.25 µM).
For `Nc1ncnc2c1c(I)cn2[C@@H]1O[C@H](CO)[C@@H](O)[C@H]1O` [IODOTUBERCIDIN], the MIC is over 0.4 µg/mL against Human respirovirus 3; over 0.4 µg/mL against Coxsackievirus B4 [1]; over 0.4 µg/mL in the assay on Sindbis virus; over 0.4 µg/mL with Poliovirus 1; over 0.4 µg/mL in assay [2]; over 1 µg/mL against Human alphaherpesvirus 2. Further, the MIC was over 0.4 µg/mL with Coxsackievirus B4 [3], 0.02 µg/mL (≈ 0.051 µM) against Human alphaherpesvirus 1, over 0.4 µg/mL in assay [4] and over 0.4 µg/mL in assay [5]. Moreover, the MCC in the assay with Vero, in the assay listed under Oryctolagus cuniculus and in the assay with HeLa was 1 µg/mL in each case. Besides, the IC50 with L1210 was 1.25 µg/mL (≈ 3.19 µM).
As to `C/C=C/Cc1cn(C2O[C@H](CO)[C@@H](O)[C@H]2O)c2ncnc(N)c12` (some centres not stated), the MIC with Human respirovirus 3 was over 1 µg/mL; against Coxsackievirus B4 [1] it was 2 µg/mL (≈ 6.24 µM); against Sindbis virus it was over 40 µg/mL; with Poliovirus 1, 0.2 µg/mL (≈ 0.624 µM); in assay [2], over 40 µg/mL; in the assay with Human alphaherpesvirus 2, 150 µg/mL (≈ 468 µM). Moreover, the MIC turned out to be 0.2 µg/mL (≈ 0.624 µM) in the assay on Coxsackievirus B4 [3], 20 µg/mL (≈ 62.4 µM) in the assay with Human alphaherpesvirus 1, 0.07 µg/mL (≈ 0.219 µM) in assay [4] and 2 µg/mL (≈ 6.24 µM) in [5]. Moreover, the MCC with Vero was determined as 100 µg/mL; in the assay filed under Oryctolagus cuniculus, 200 µg/mL; in the assay on HeLa, 1 µg/mL. Besides, the IC50 in the assay with L1210 worked out at 0.63 µg/mL (≈ 1.97 µM).
